The nature of assay [1]: OD615 S. cerevisiae growth inhibition, permissive medium, pilot counter-assay, permissive growth control for S. cerevisiae lifespan shortening project (AID 705). The settings on record: OD615, 24 h, at 10 µM, hits give high values. In a few lines:
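System: S. cerevisiae with engineered DeaD lifespan system. Medium: SC raffinose/galactose permissive medium. Doses: single compound dose of 10 µM, 0.25% DMSO final. Schedule: 24 h exposure, 30 °C. Measured by: OD615 turbidity read. Read-out: growth inhibition.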

A short description of assay [2]: Restrictive medium S. cerevisiae growth inhibition, OD615, pilot screen of yeast lifespan reduction project, restrictive growth control (AID 706;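 active = growth inhibition above a set limit, 3 SD over mean compound inhibition, in both replicates, cut at about 43% in these data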). The settings on record: OD615, 48 h, at 10 µM, hits give high values. In short, it runs like this: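 Assay system – genetically modified Saccharomyces cerevisiae, DeaD replicative lifespan assay strain · Medium – CSMM-D glucose medium · Doses – 10 µM compound, 0.25% DMSO · Times – 4 h pre-incubation, 48 h exposure at 30 °C · Signal – optical density at 615 nm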

Assay [3] is described as follows: viability gain of MRP-1-high H69AR cells under doxorubicin, pilot screen, MRP-1 activator project, CellTiter-Glo, duplicate (AID 807;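 active = viability increase at or above a cutoff of the median across tested compounds plus 3 SD, cut at about 8.5% in these data, passing the limit was not always enough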;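 also: compound pretreatment 18-22 h then 72 h combined with doxorubicin; 0% = doxorubicin alone and 100% = vehicle without doxorubicin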). The settings on record: H69AR viability with doxorubicin, CellTiter-Glo luminescence; at 10 µM; hits give high values.
The nature of assay [4]: growth suppression of beta-catenin knockout HCT116, pilot screen, human colon tumor cells (AID 823;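 active = cell viability at or below a set limit in both duplicate runs, the limit being the all-compound median minus 4 SD, cut at about 23% in these data, passing the limit was not always enough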;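 also: 0% = wells killed by 20 µM Hyamine and 100% = untreated DMSO cell wells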). The settings on record: CellTiter-Glo, 60 h, at 10 µM, hits give low values. A general note: ATP-based viability assays read luminescence as a measure of living cells.
A short description of assay [5]: growth suppression of PTEN-deleted HCT116, pilot screen, cell-based, HCT116 clonal line, CellTiter-Glo (AID 824;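 active = viability at or below 27.92% in each of two runs, the all-compound median minus 4 SD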;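 also: 0% = 20 µM Hyamine control and 100% = vehicle cell control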). The note with it: 60 h, at 10 µM, hits give low values.
Assay [6] is described as follows: inhibitors of the yeast RAM network, pilot screen, dse1pr::URA3 reporter, 5-FOA selection (AID 869;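 active = inhibition over a set limit, the all-compound mean plus 3 SD, in both replicate runs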;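 also: 0% = DMSO wells with no growth and 100% = 10 µM 1-NA-PP1 with full growth; RAM network block rescues cells from 5-FOA so hits raise OD615 growth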). The settings on record: S. cerevisiae dse1pr::URA3 5-FOA growth, OD615, 2 d; at 10 µM; hits give high values; strain carries analog-sensitive mutant Cbk1 kinase.
Assay [7] is described as follows: RAM signaling pathway blockade in yeast – S. cerevisiae, Pdr1DBD-CYC8 efflux-inhibited sensitized strain, primary screen (AID 1298;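 active = RAM network inhibition above 8.4% in each of two replicates, 3 SD over the compound average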;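 also: 0% = DMSO untreated cells without growth and 100% = 10 µM 1-NA-PP1 full growth; higher means more yeast growth rescued from 5-FOA killing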). The note with it: S. cerevisiae cbk1-as DSE1-URA3 strain, 5-FOA growth OD615, 2 d; at 50 µM; hits give high values.

A number with no mark means an inactive call. Inconclusive results are not listed. Calls of active or inactive are those of the source.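 The calls were made as follows, unless noted: active = growth inhibition above 25% in both replicates, a cutoff set 3 SD above the mean; inconclusive = above 25% in only one replicate; inactive = the rest.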

As a reminder, the viability is a read-out of living cells in per cent, often relative to untreated cells. As usually defined, the inhibition is the change of the read-out against control, counted positive when it falls.

As to `Cc1cc(C(F)(F)F)n2ncc(C(=O)O)c2n1`, the growth inhibition in assay [1] was 2.26%; in assay [2], 0.105%. Also, in assay [3], the viability increase is -0.34%. The viability is 98.3% in assay [4] and 91% in assay [5]. The inhibition in assay [6] is -0.025%. Besides, the RAM network inhibition in assay [7] is 0.78%.
`COc1ccc(Cl)cc1N(CC(=O)Nc1ccc2c(c1)OCO2)S(C)(=O)=O`: the growth inhibition in assay [1] is -15.1%; in assay [2], -11.7%. Moreover, the viability increase in assay [3] is -3.17%. The viability was 92.6% in assay [4] and 89.4% in assay [5]. Also, the inhibition in assay [6] was 0.79%. Also, the RAM network inhibition in assay [7] is 2.18%.
Turning to `COC(=O)c1ccsc1NC(=O)c1ccc2c(c1)OCCO2`, the growth inhibition was 2.02% in assay [1] and -2.86% in assay [2]. In addition, in assay [3], the viability increase was -4.78%. Also, the viability in assay [4] was 81%; in assay [5], 68.1%. Further, in assay [6], the inhibition is 1.8%. In assay [7], the RAM network inhibition is 2.08%.
In the case of `CCC(C)NC(=O)C(Cc1ccccc1)n1cccc1` (stereo not drawn), the growth inhibition was -9.66% in assay [1] and -6.93% in assay [2]. The viability increase in assay [3] is 0.42%. Further, the values for the viability in assay [4] and in assay [5] were 101% and 88.4%, respectively. Besides, in assay [6], the inhibition was -0.195%. For the same compound, in assay [7], the RAM network inhibition was 3%.
As for `CCOC(=O)c1sc(NC(=O)C2CCCO2)c(C(=O)OCC)c1C` (stereo not drawn), the growth inhibition in assay [1] is -9.48%; in assay [2], -8.48%. For the same compound, in assay [3], the viability increase is -2.56%. Moreover, the viability in assay [4] was 102%; in assay [5], 93%. Besides, the inhibition in assay [6] was 1.31%. Moreover, in assay [7], the RAM network inhibition was 2.09%.
In the case of `CC(=O)c1cccc(NC(=O)C2CCCN(S(=O)(=O)c3cccc4cccnc34)C2)c1` (stereo not drawn), the growth inhibition was -10.5% in assay [1] and -5.17% in assay [2]. The viability increase in assay [3] is -2.34%. The values for the viability in assay [4] and in assay [5] were 83.5% and 73.7%, respectively. Besides, the inhibition in assay [6] was 2.18%. In addition, the RAM network inhibition in assay [7] is 4.5%.
Take `COc1ccc(C2=CC(c3ccc(Cl)cc3)n3cnnc3N2)cc1OC` (stereo not drawn): the growth inhibition in assay [1] was -1.79%; in assay [2], 2.91%. In assay [3], the viability increase was -2.06%. For the same compound, the figures for the viability in assay [4] and in assay [5] were 97.3% and 87%, respectively. Also, in assay [6], the inhibition is 0.37%. Moreover, in assay [7], the RAM network inhibition was 0.78%.
As to `Cc1ccc(C2=CC(c3ccc(N(C)C)cc3)n3nnnc3N2)cc1` (stereo not drawn), the growth inhibition was -10.6% in assay [1] and 7.92% in assay [2]. Also, in assay [3], the viability increase was -4.61%. The viability was 84% in assay [4] and 77.3% in assay [5]. Besides, the inhibition in assay [6] was 2.63%. Also, in assay [7], the RAM network inhibition is -0.47%.
In the case of `CN1C(=O)CC(N2CCC(c3nc4ccccc4[nH]3)CC2)C1=O` (stereo not drawn), the growth inhibition in assay [1] was -11.7%; in assay [2] it was -11.2%. In assay [3], the viability increase is -0.66%. In addition, the values for the viability in assay [4] and in assay [5] were 112% and 98.9%, respectively. Further, in assay [6], the inhibition is 3.77%. Besides, the RAM network inhibition in assay [7] was 3.31%.
For `Cc1ccc(Cl)cc1N1CCN(C(=O)C2CCN(c3nnc(-n4cccc4)s3)CC2)CC1`, the results for the growth inhibition in assay [1] and in assay [2] were -6.07% and -7.06%, respectively. Besides, the viability increase in assay [3] is 2.36%. Also, the viability in assay [4] and in assay [5] was 64% throughout. For the same compound, the inhibition in assay [6] was 4.06%. In addition, the RAM network inhibition in assay [7] was 8.04%.
For `O=P(O)(CCc1ccncc1)CN1CCCCC1`, the growth inhibition is -9.59% in assay [1] and -7.67% in assay [2]. In assay [3], the viability increase is 2.46%. Moreover, the viability in assay [4] is 97.3%; in assay [5] it was 101%. In addition, the inhibition in assay [6] was 1.82%. In assay [7], the RAM network inhibition was -0.01%.
On to `O=C(NCc1ccc(F)cc1)c1cnc2n(c1=O)CCS2`, for which the growth inhibition in assay [1] was -2.45%; in assay [2], -2.23%. Also, in assay [3], the viability increase is 2.85%. The figures for the viability in assay [4] and in assay [5] were 101% and 102%, respectively. The inhibition in assay [6] is 0.54%. Moreover, the RAM network inhibition in assay [7] was -0.84%.
Consider `Cc1cc(C)n(-c2nc(NC(C)(C)C)nc(NC(C)(C)C)n2)n1`, for which the values for the growth inhibition in assay [1] and in assay [2] were -11.5% and 11.4%, respectively. Also, in assay [3], the viability increase was -2.08%. The viability in assay [4] is 8.58% (active); in assay [5] it was 11.2% (active). In addition, in assay [6], the inhibition was 2.85%. For the same compound, the RAM network inhibition in assay [7] was 5.62%.
Consider `Cc1nc(C)c(C(=O)Nc2cccc(C)c2C)o1`, for which the growth inhibition was -5.6% in assay [1] and -15.8% in assay [2]. The viability increase in assay [3] was -3.05%. For the same compound, the viability was 109% in assay [4] and 90.1% in assay [5]. In addition, the inhibition in assay [6] is 3.58%. Also, in assay [7], the RAM network inhibition is 1.53%.
Take `COCCn1c(C)cc(C(=O)CSc2nnc3ccccn23)c1C`: the results for the growth inhibition in assay [1] and in assay [2] were 8.47% and 3.52%, respectively. The viability increase in assay [3] is -1.95%. Further, the viability in assay [4] was 98.8%; in assay [5], 91.7%. In assay [6], the inhibition is 0.76%. Also, the RAM network inhibition in assay [7] is 2.51%.
On to `O=S(=O)(NCCN1CCCC1)c1cccc2cccnc12`, for which the figures for the growth inhibition in assay [1] and in assay [2] were -4.34% and 14.2%, respectively. Besides, in assay [3], the viability increase was -2.62%. The values for the viability in assay [4] and in assay [5] were 99.8% and 92.9%, respectively. Moreover, the inhibition in assay [6] was 0.34%. Further, in assay [7], the RAM network inhibition is 5.38%.
`CC(=O)NC(CCS(C)(=O)=O)C(=O)Nc1ccc(Oc2ccccc2)cc1` (stereo not drawn): the growth inhibition in assay [1] was -7.71%; in assay [2], -16.7%. Besides, in assay [3], the viability increase was -0.67%. The figures for the viability in assay [4] and in assay [5] were 101% and 93.5%, respectively. Moreover, the inhibition in assay [6] is 1.69%. Moreover, the RAM network inhibition in assay [7] was 5.21%.
Turning to `O=C1c2ccccc2C(=O)N1CCCc1nc2ccccc2c(=O)n1Cc1ccco1`, the growth inhibition in assay [1] is -12.9%; in assay [2], -12.6%. The viability increase in assay [3] was -1.68%. Moreover, the viability in assay [4] is 93.6%; in assay [5] it was 93.5%. The inhibition in assay [6] is 3.96%. In addition, the RAM network inhibition in assay [7] was 7.66%.
Take `CCN(CC)Cc1c[nH]c2c(C(=O)OC)cccc12`: the growth inhibition was -11.4% in assay [1] and -23.5% in assay [2]. The viability increase in assay [3] is -4.51%. For the same compound, the viability in assay [4] was 101%; in assay [5], 94.9%. The inhibition in assay [6] is 2%. Moreover, in assay [7], the RAM network inhibition is -1.31%.
Take `CN1C[N+]([O-])=C(c2ccccc2)C1(C)C`: the values for the growth inhibition in assay [1] and in assay [2] were -1.95% and -8.32%, respectively. Moreover, in assay [3], the viability increase was -2.64%. The viability in assay [4] is 98.7%; in assay [5], 91.2%. For the same compound, the inhibition in assay [6] is 0.69%. The RAM network inhibition in assay [7] was 1.81%.
In the case of `Cc1ccc(C(C)C)c(OCc2nc(-c3nonc3N)no2)c1`, the values for the growth inhibition in assay [1] and in assay [2] were -13% and -14.4%, respectively. The viability increase in assay [3] is 8.48% (active). Besides, the viability is 88.3% in assay [4] and 81.2% in assay [5]. For the same compound, the inhibition in assay [6] was 1.71%. For the same compound, the RAM network inhibition in assay [7] is 3.09%.
As for `CCOC(=O)C1CCN(CC(O)COc2ccc(C(C)(C)CC)cc2)CC1` (stereo not drawn), the results for the growth inhibition in assay [1] and in assay [2] were -14% and -10.4%, respectively. Besides, the viability increase in assay [3] was -4.71%. In addition, the values for the viability in assay [4] and in assay [5] were 65.6% and 73.5%, respectively. In addition, in assay [6], the inhibition was -0.58%. Also, in assay [7], the RAM network inhibition was 0.78%.
As for `C=CCn1c(=N)n(CC(O)COc2ccccc2OC)c2ccccc21` (stereo not drawn), the growth inhibition is -4.97% in assay [1] and 0.15% in assay [2]. Besides, in assay [3], the viability increase is -4.19%. Further, the values for the viability in assay [4] and in assay [5] were 73.9% and 77.4%, respectively. Also, the inhibition in assay [6] is 1.92%. Also, the RAM network inhibition in assay [7] was 1.07%.
Regarding `COC(=O)c1ccc(-c2nc(-c3cccs3)no2)cc1`, the growth inhibition in assay [1] was 11.1%; in assay [2], 10.5%. In assay [3], the viability increase was -5.21%. Besides, the viability in assay [4] was 84.1%; in assay [5] it was 76.7%. In assay [6], the inhibition is 2.32%. Further, the RAM network inhibition in assay [7] was 0.79%.

These data come from PubChem BioAssay.
